Experimental data: ChEMBL document CHEMBL3352644, “Selenadiazole derivatives as potent thioredoxin reductase inhibitors that enhance the radiosensitivity of cancer cells” (Eur J Med Chem, 2014)
In brackets after ≈: the same amount, converted by molar mass. Activity calls are given as the source filed them. No cut-off for these calls is given here.

Experiments:
A-375 [1] = assay: Induction of cell shrinkage in human A375 cells pre-treated with 20 uM p38 inhibitor […] for 1 hr followed by 8 ug/mL compound exposure for 18 hrs by microscopy; format: functional, cell-based
Method in brief: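 A375 cells pretreated 1 h with […] JNK inhibitor SP600125 or p38 inhibitor SB203580, then given […] compound for 18 h. Morphology imaged.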

A-375 [2] = assay: Reduction in Bid expression in human A375 cells at 4 ug/mL incubated for 6 hrs followed by irradiation with 8 Gy X-ray at 37 degC for 12 hrs by Western blotting method; format: functional, cell-based
Method in brief: (§1)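 A375 cells given […] for 6 h, then 0 or 8 Gy X-ray at 1.5 Gy/min and 12 h further culture. Lysis in ice-cold RIPA, pH 7.4, with protease and phosphatase inhibitors; protein by BCA. […] protein per lane on SDS-PAGE, transferred to nitrocellulose. Blocked in 5% milk/TBST. Primary 1:1000, 10 h, 4 °C; HRP secondary 1:2000, 1.5 h.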

A-375 [3] = assay: Induction of apoptosis in human A375 cells assessed as caspase 9 activation at 2 ug/mL incubated for 6 hrs followed by irradiation with 8 Gy X-ray at 37 degC for 12 hrs by fluorometric assay; format: functional, cell-based
Method in brief: (§2)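 Cells seeded at 1 × 10⁶ per 10 cm dish and treated with 2 µg/ml alone or with 8 Gy X-ray for 18 h total. RIPA lysates clarified by spinning at 12,000 rpm for 5 min; 80 µg protein given Ac-DEVD-AMC (caspase-3), Ac-IETD-AMC (caspase-8) or Ac-LEHD-AMC (caspase-9). Incubated 2 h at 37 °C in the dark; fluorescence at 380/440 nm.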

A-375 [4] = assay: Induction of cell shrinkage in human A375 cells incubated for 6 hrs followed by irradiation with 8 Gy X-ray at 37 degC for 12 hrs by microscopy; format: functional, cell-based
Method in brief: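 A375 cells in DMEM with 10% FBS, 37 °C, 5% CO2. Pretreated with agent 6 h, then 0 or 8 Gy X-ray from a linear accelerator at 1.5 Gy/min, room temperature. Incubated a further 12 h; morphology imaged.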

A-375 [5] = assay: Reduction in Bcl-2 expression in human A375 cells at 4 ug/mL incubated for 18 hrs by Western blotting method; format: functional, cell-based; method in brief: as §1
A-375 [6] = assay: Induction of apoptosis in human A375 cells assessed as caspase 8 activation at 2 ug/mL incubated for 6 hrs followed by irradiation with 8 Gy X-ray at 37 degC for 12 hrs by Western blotting method; format: functional, cell-based
Method in brief: (§3)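 A375 cells treated with 2 µg/ml alone or with 8 Gy X-ray (6 h pretreatment, then 12 h; 18 h total). RIPA lysates (50 µg protein) run on SDS-PAGE and immunoblotted for caspases and PARP cleavage. Reprobed for β-actin as loading control.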

A-375 [7] = assay: Induction of apoptosis in human A375 cells assessed as caspase 9 activation at 2 ug/mL incubated for 18 hrs by fluorometric assay; format: functional, cell-based; method in brief: as §2
A-375 [8] = assay: Induction of apoptosis in human A375 cells assessed as caspase 8 activation at 2 ug/mL incubated for 18 hrs by fluorometric assay; format: functional, cell-based; method in brief: as §2
A-375 [9] = assay: Cytotoxicity against human A375 cells after 18 hrs by MTT assay; format: functional, cell-based; settings: A-375, 18 h
Method in brief: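 A375 cells (DMEM, 10% FBS, 37 °C, 5% CO2) seeded at 4 × 10⁴ cells/well and grown to 70–80% confluence. Treated with 0, 1, 2, 4, 8, 16 or 32 µg/ml for 6 h, then given 0 or 8 Gy X-ray (linear accelerator, 1.5 Gy/min), then 12 h more at 37 °C. MTT 4 h, formazan dissolved in DMSO, read at 570 nm; % of control; three repeats.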

A-375 [10] = assay: Induction of apoptosis in human A375 cells assessed as caspase 9 activation at 2 ug/mL incubated for 6 hrs followed by irradiation with 8 Gy X-ray at 37 degC for 12 hrs by Western blotting method; format: functional, cell-based; method in brief: as §3
A-375 [11] = assay: Induction of cell cycle arrest in human A375 cells assessed as accumulation at G2/M phase at 4 ug/mL incubated for 6 hrs followed by irradiation with 8 Gy X-ray at 37 degC for 12 hrs by propidium iodide staining based flow cytometry (reference value: 47.2%); format: functional
Method in brief: (§4)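 A375 cells treated at 10 or 4 µg/ml for 6 h, given 0 or 8 Gy X-ray, then 12 h more. Trypsinized, washed in PBS, fixed overnight in ice-cold 75% ethanol at −20 °C. Stained with propidium iodide, 30 min at 37 °C in the dark; DNA content and sub-G1 population read by flow cytometry.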

Homo sapiens = species on record: Homo sapiens; assay: Binding affinity to PMB-AGUVGAGLIK TrxR model peptide (unknown origin) at peptide to compound molar ratio of 1:1 at 37 degC for 18 hrs by MALDI-TOF-MS/MS assay
Method in brief: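 Pre-reduced TrxR model peptide PMB-Ala-Gly-Sec-Val-Gly-Ala-Gly-Leu-Ile-Lys incubated with compound at 1:1 molar ratio, 37 °C, 18 h; adducts examined by MALDI-TOF MS, looking for compound-derived mass shifts and fragment peaks.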

A-375 [12] = assay: Induction of ROS generation in human A375 cells at 4 ug/mL incubated for 6 hrs followed by irradiation with 8 Gy X-ray at 37 degC for 12 hrs by DCF and DHE dye based fluorescence assay; format: functional, cell-based
Method in brief: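 A375 cells (4 × 10⁴/well) cultured 24 h, then treated 6 h at 8 or 16 µg/ml or at 2 or 4 µg/ml, and given 0 or 8 Gy X-ray. Loaded with H₂DCF or DHE for 30 min at 37 °C in the dark. Fluorescence read at 485/535 nm (DCF) or 480/610 nm (DHE); % of control.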

A-375 [13] = assay: Induction of cell morphological changes in human A375 cells incubated for 6 hrs followed by irradiation with 8 Gy X-ray at 37 degC for 12 hrs by microscopy; format: functional, cell-based
A-375 [14] = assay: Induction of cell cycle arrest in human A375 cells assessed as accumulation at S phase at 4 ug/mL incubated for 18 hrs by propidium iodide staining based flow cytometry (reference value: 37.2%); format: functional; method in brief: as §4
A-375 [15] = assay: Induction of apoptosis in human A375 cells assessed as caspase PARP cleavage at 2 ug/mL incubated for 18 hrs by Western blotting method; format: functional, cell-based; method in brief: as §3
A-375 [16] = assay: Induction of apoptosis in human A375 cells assessed as caspase 8 activation at 2 ug/mL incubated for 18 hrs by Western blotting method; format: functional, cell-based; method in brief: as §3
[17] = biological target: Thioredoxin reductase (Homo sapiens) (UniProt Q16881+Q9NNW7+Q86VQ6); assay: Inhibition of TrxR antioxidant enzyme activity in human A375 cells at 2 ug/mL incubated for 6 hrs followed by irradiation with 8 Gy X-ray at 37 degC for 12 hrs by insulin reduction assay; format: cell-based; settings: A-375
[18] = biological target: c-Jun N-terminal kinase, JNK (Homo sapiens) (UniProt P45983+P53779+P45984); assay: Induction of JNK phosphorylation in human A375 cells at 4 ug/mL incubated for 18 hrs by Western blotting method; format: cell-based; settings: A-375
Method in brief: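 A375 cells pretreated 6 h with compound at 4 µg/ml, given 0 or 8 Gy X-ray, then incubated 12 h more. Lysed in RIPA buffer, pH 7.4, with protease and phosphatase inhibitors; 50 µg protein run on SDS-PAGE and blotted to nitrocellulose. Blocked in 5% milk; primary antibodies 1:1000, 10 h at 4 °C; HRP secondary 1:2000.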

In the case of `COc1cc(-c2nc3cc(-c4ccc5n[se]nc5c4)ccc3[nH]2)cc(OC)c1OC`, the Activity (A-375 [1]) was “inactive”, the Activity (A-375 [2]) was “Active” and the Activity (A-375 [3]) was “Active”. For the same molecule, the Activity (A-375 [4]) was “Active”, the Activity (A-375 [5]) was “Active” and the Activity (A-375 [6]) was “Active”. The Activity (A-375 [7]) was “Active”, the Activity (A-375 [8]) was “Active” and the IC50 (A-375 [9]) was 12.4 mg/L (≈ 26.6 µM). The Activity (A-375 [10]) was “Active”, the Activity (A-375 [11]) was 22.1% and the Activity (Homo sapiens) was “Active”. The Activity (A-375 [12]) was “Active”, the Activity (A-375 [13]) was “Active” and the Activity (A-375 [14]) was 34%. The Activity (A-375 [15]) was “Active”, the Activity (A-375 [16]) was “Active” and the inhibition [17] was “Active”. For the same molecule, the Activity [18] was “Active”.
